Bioassay records as filed in PubChem BioAssay.
SIAE primary: human SIAE inhibition, primary screen; AID 1053197; actives 0.69% (n = 370,000); inhibition, % at 9.66 µM; Q9HAT2; SIAE FP-Rh probe binding, fluorescence polarization;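 active = inhibition above a cutoff: mean of compounds within the control limits plus 3 SD of those, cut at about 17% in these data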;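 note: 0% = plate median of compound wells and 100% = probe without SIAE protein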
HTRA1 inhibitor: HTRA1 (human) protease inhibition | Q92743 | recombinant HTRA1, FP-rhodamine activity-based probe, fluorescence polarization | inhibition, % at 5.96 µM | actives 0.5% (n = 340,000) | AID 504803; in the data active = inhibition above about 36%;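 note: 0% = enzyme with DMSO and 100% = wells lacking enzyme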
TCR-CD3 inh: inhibitors of human TCR-CD3 interaction. TAMRA-labeled TCR probe fluorescence, biochemical. inhibition, % at 9.4 µM. actives 0.37% (n = 360,000). AID 651800;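 note: recombinant mutant TCR 2C K166C tagged with TAMRA read by polarization; 0% = receptor in buffer alone and 100% = receptor with positive control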
PRMT1 inh: PRMT1 (human) inhibition, primary screen. Q99873. actives 1.3% (n = 370,000). inhibition, % at 2.79 µM. recombinant PRMT1, activity-based probe fluorescence polarization;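 active = inhibition above about 21% made by adding two undisclosed values, limit read from the data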
Target sequence (Q99873 whole entry, looked up): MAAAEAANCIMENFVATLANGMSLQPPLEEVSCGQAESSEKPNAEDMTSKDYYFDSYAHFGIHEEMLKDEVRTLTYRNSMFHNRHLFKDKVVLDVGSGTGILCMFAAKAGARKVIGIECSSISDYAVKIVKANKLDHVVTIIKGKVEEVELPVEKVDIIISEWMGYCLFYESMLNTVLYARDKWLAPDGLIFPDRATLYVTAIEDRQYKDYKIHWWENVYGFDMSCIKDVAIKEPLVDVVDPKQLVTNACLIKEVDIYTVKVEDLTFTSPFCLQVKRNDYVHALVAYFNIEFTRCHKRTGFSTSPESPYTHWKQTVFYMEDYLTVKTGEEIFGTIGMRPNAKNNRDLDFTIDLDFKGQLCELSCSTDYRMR
mABHD4 FP: inhibits mouse alpha/beta hydrolase domain 4; Q8VD66; purified mABHD4, FP-Rh probe fluorescence polarization; inhibition, % at 8.92 µM; actives 0.54% (n = 370,000); AID 720543;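 active = inhibition exceeding the mean over every tested compound plus 3 SD, cut at about 30% in these data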;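 note: 0% = plate median of compound wells and 100% = S159A mutant with DMSO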
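Doses – 8.92 µM, single dose · Material – wild-type mouse ABHD4 protein · Replication – single well per compound (singlicate) · Measure – percent inhibition of probe binding, normalized to plate controls · Schedule – 45 min compound pre-incubation plus 60 min probe step, 25 °C · Detection – fluorescence polarization with parallel and perpendicular emission, 525/598 nm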
HTRA1 conf: HTRA1 (human) inhibition, confirmation; actives 66% (n = 1,600); inhibition, % at 5.96 µM; AID 540248; shares compounds with HTRA1 inhibitor; recombinant HTRA1, FP-rhodamine activity-based probe, fluorescence polarization;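 active = mean inhibition over three repeats above a set limit taken from the earlier primary screen, cut at about 37% in these data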;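 note: 0% = HTRA1 with DMSO and 100% = wells lacking HTRA1; inhibitors block probe binding so polarization drops and inhibition rises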
BSA TAMRA ctr: counter-screen for TCR-CD3 interaction inhibitors: BSA probe; AID 652035; actives 10% (n = 1,200); shares compounds with TCR-CD3 inh; TAMRA-labeled BSA probe fluorescence counterscreen; inhibition, % at 9.4 µM; in the data active = inhibition above about 23%;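 note: 0% = buffer low control and 100% = reference high control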
TCR-CD3 conf: TCR-CD3 interaction inhibition, confirmation. shares compounds with TCR-CD3 inh. TAMRA-labeled TCR probe fluorescence binding assay. inhibition, % at 9.4 µM. actives 48% (n = 1,200)
PRMT1 confirm: PRMT1 (human) inhibition, FP confirmation; actives 42% (n = 3,300); shares compounds with PRMT1 inh; inhibition, % at 2.79 µM; recombinant His-PRMT1, activity-based probe fluorescence polarization; AID 687036;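 active = mean inhibition across replicates above the hit cutoff derived for the earlier primary screen, cut at about 22% in these data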
An asterisk follows results filed as active; . = not tested or not shown. Rows were chosen to be rich in hits. Some 2.6% of all compounds tested hit in one or more screens of this group. Cut-off read from the data, not from the text of the source, unless noted: active = inhibition above about 19%; inactive = the rest.

SMILES | SIAE primary | HTRA1 inhibitor | TCR-CD3 inh | PRMT1 inh | mABHD4 FP | HTRA1 conf | BSA TAMRA ctr | TCR-CD3 conf | others
CC(=O)Nc1cccc(-c2ccnc3c2CC(C)(C(=O)Nc2ccc(Cl)cc2)O3)c1 (stereo unspecified) | -14.2 | . | -0.1 | 4.5 | -37.5 | . | . | .
Cc1cc[n+](CC(=O)c2ccc(NC(=O)c3ccccc3)cc2)c2ccccc12 | 1.0 | 34.4 | -0.1 | -3.1 | -2.0 | . | . | .
Cc1cccc(C(=O)NNC(=O)c2ccco2)c1O | 12.9 | -2.0 | 19.1* | 0.2 | -0.3 | . | -4.9 | 12.4
CCCn1cc(CCC(=O)Nc2ccc(Oc3cccnc3)cc2)c2ccccc21 | 10.9 | . | 5.1 | -2.3 | -12.9 | . | . | .
CCCCOc1[nH]c2nc(-c3ccco3)n(Cc3ccco3)c(=N)c2c1C#N | 15.9 | 42.4* | 8.2 | 35.0* | 45.0* | -5.5 | . | . | PRMT1 confirm=31.8*
Cc1cc(C)c2c(N)c(C(=O)NN)sc2n1 | 12.7 | 27.6 | 38.0* | 0.2 | 14.4 | . | -7.8 | 28.8*
CNC(=O)c1cc(Cl)c(OC)c(OC)c1 | 3.8 | -3.5 | -1.9 | 6.0 | 14.2 | . | . | .
CCOc1ccc(NC(=O)c2sc3nc(N4CCOCC4)c4c(c3c2N)CCCC4)cc1 | 9.5 | -17.4 | 14.3 | 17.0 | -2.5 | . | . | .
CSc1nsc(/C=C/Nc2ccc(F)cc2)c1C#N | 1.1 | -13.2 | -6.8 | 0.6 | 2.0 | . | . | .
O=C(CCCn1c(SCC(=O)c2ccc(O)c(O)c2)nc2ccccc2c1=O)NCC1CCCO1 (stereo unspecified) | 8.4 | 38.1* | 21.4* | 6.7 | 15.7 | 36.4* | -16.2 | 39.5*
Cc1cccc[n+]1CC(=O)/C=C1\N(C)c2ccccc2C1(C)C | -35.5 | -27.0 | -1.6 | -3.6 | -66.6 | . | . | .
COc1cc(/C=C2\CC/C(=C\c3cc(OC)c(OC)c(OC)c3)C2=O)cc(OC)c1OC | 2.8 | 6.6 | 5.4 | 0.5 | -2.9 | . | . | .
O=C(N/N=C/c1c(O)ccc2ccccc12)c1ccc[n+](CCO)c1 | 7.1 | 52.5* | 25.7* | 1.1 | 11.4 | 49.8* | -10.2 | 16.6
CCC/C(=N\NC(=O)c1ccco1)c1ccc(Cl)s1 | 5.4 | 5.0 | -0.6 | -2.7 | 1.1 | . | . | .
Cc1ccc2nc(-c3ccc(O)c(O)c3)cn2c1 | 12.3 | 45.1* | 53.9* | 1.7 | 13.6 | 74.4* | -3.1 | 28.2*
COc1cc(/C=C2\CC/C(=C\c3cc(OC)c(O)c(OC)c3)C2=O)cc(OC)c1O | -42.7 | 46.3* | 37.6* | 27.4* | 19.9 | 55.3* | -26.2 | 41.0*
NC(=S)N/N=C/c1c(O)c(Br)cc2oc3c(c12)CCCC3 | 8.3 | 52.9* | 42.8* | 0.3 | 25.4 | 47.5* | -15.6 | 27.7*
CC(C)(C)c1ccc(O)c(O)c1 | -2.4 | 37.8* | 6.1 | 25.6* | 24.6 | 60.3* | . | . | PRMT1 confirm=16.7
Cc1ccc(C2=NC(=O)/C(=C/c3cc(O)c(O)c(Br)c3)S2)cc1 | -5.7 | 67.5* | 33.3* | 23.0* | 21.9 | 71.1* | -9.9 | 46.7*
O=S(=O)(O)c1cc(O)c(N=Nc2ccc(O)cc2O)c2ccccc12 | 11.5 | 78.1* | 150.3* | 43.8* | -35.7 | 53.7* | 171.4* | 129.6* | PRMT1 confirm=42.7*
Cc1[nH]n(-c2ccccc2)c(=O)c1N=Nc1ccccc1O | -5.9 | 42.6* | 27.7* | 2.4 | -53.4 | 30.9 | -4.2 | 19.9*
CC(C)CN(C(=O)COC(=O)C1=COCCO1)c1c(N)n(Cc2ccccc2)c(=O)[nH]c1=O | 1.4 | 3.1 | 4.2 | 1.8 | 0.7 | . | . | .
COc1ccc(NC(=O)CSCC(=O)Nc2cccc3ncccc23)cc1 | -0.8 | 3.7 | 8.4 | 1.3 | 2.4 | . | . | .
NNc1ccc([N+](=O)[O-])c2[nH][nH]c(=O)c12 | 5.1 | 52.4* | 50.4* | 40.1* | 53.8* | 49.0* | -17.9 | 105.6*
